Data taken from ChEMBL document CHEMBL3259555, “Aromatic diacylhydrazine derivatives as a new class of polo-like kinase 1 (PLK1) inhibitors” (Eur J Med Chem, 2014).

Key:
cells = conditions: Homo sapiens, Cancer cell lines, 48 h
[1] = Cytotoxicity against macrophage (unknown origin) assessed as reduction in cell viability after 24 hrs by MTT assay; type: cell-based; conditions: macrophages (unknown origin)
Summary of the method: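 Macrophages plated at 5×10⁵ cells per well with a range of compound concentrations and incubated 24 h at 37 °C, 5% CO₂. MTT (4 mg/mL stock) added for the final 4 h, plate centrifuged, supernatant removed, DMSO added, absorbance read at 570 nm. Triplicate wells per concentration, assay repeated three times; CC50 (50% viability reduction) given as mean ± SD.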

Row | Compound | IC50 (cells) | CC50 at 24 h [1]
1 | O=C(/C=C/c1cccc(Cl)c1)NNC(=O)c1ccc2c(c1)OCCO2 | 3.56 µM | 391 µM
2 | O=C(/C=C/c1ccccc1F)NNC(=O)c1ccc2c(c1)OCCO2 | 4.51 µM | 302 µM
3 | O=C(/C=C/c1cccc(Br)c1)NNC(=O)c1ccc2c(c1)OCCO2 | 3.33 µM | 351 µM
4 | O=C(/C=C/c1cccc(F)c1)NNC(=O)c1ccc2c(c1)OCCO2 | 4.11 µM | 221 µM
5 | O=C(/C=C/c1ccccc1Br)NNC(=O)c1ccc2c(c1)OCCO2 | 2.11 µM | 315 µM
6 | COc1ccccc1/C=C/C(=O)NNC(=O)c1ccc2c(c1)OCCO2 | 8.06 µM | 312 µM
7 | O=C(/C=C/c1ccc(Br)cc1)NNC(=O)c1ccc2c(c1)OCCO2 | 2.33 µM | 259 µM
8 | O=C(/C=C/c1ccccc1Cl)NNC(=O)c1ccc2c(c1)OCCO2 | 4.88 µM | 285 µM
9 | Cc1cccc(/C=C/C(=O)NNC(=O)c2ccc3c(c2)OCCO3)c1 | 2.89 µM | 281 µM
10 | O=C(/C=C/c1cccc([N+](=O)[O-])c1)NNC(=O)c1ccc2c(c1)OCCO2 | 1.56 µM | 323 µM
11 | Cc1ccccc1/C=C/C(=O)NNC(=O)c1ccc2c(c1)OCCO2 | 7.71 µM | 268 µM

These reach a lower IC50 (cells). Values come first.

Row | IC50 (cells) | Compound | CC50 at 24 h [1]
12 | 1.13 µM | O=C(/C=C/c1ccc(Cl)cc1)NNC(=O)c1ccc2c(c1)OCCO2 | 309 µM
13 | 1.05 µM | Cc1ccc(/C=C/C(=O)NNC(=O)c2ccc3c(c2)OCCO3)cc1 | 332 µM
14 | 0.99 µM | O=C(/C=C/c1ccc(F)cc1)NNC(=O)c1ccc2c(c1)OCCO2 | 319 µM
15 | 0.93 µM | COc1ccc(/C=C/C(=O)NNC(=O)c2ccc3c(c2)OCCO3)cc1 | 319 µM
16 | 0.89 µM | O=C(/C=C/c1ccccc1[N+](=O)[O-])NNC(=O)c1ccc2c(c1)OCCO2 | 257 µM
17 | 0.61 µM | O=C(/C=C/c1ccc([N+](=O)[O-])cc1)NNC(=O)c1ccc2c(c1)OCCO2 | 295 µM
18 | 0.55 µM | O=C(/C=C/c1ccccc1)NNC(=O)c1ccc2c(c1)OCCO2 | 312 µM
19 | 0.17 µM | COc1cccc(/C=C/C(=O)NNC(=O)c2ccc3c(c2)OCCO3)c1 | 398 µM
